For series [1] the following is noted: rats, same dose level; cited from earlier work.
Series [2] relates to A549. The settings on record: A549 lung cancer cell line; cited from earlier work.
Series [3] is classed as in vivo, Sprague Dawley rats. The settings on record: for accumulation factor: rats. Summed up: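 Male SD rats (n = 5/group) were 7 wk old for the single dose, 6 wk for 2 wks, and 4 wk for 4 or 8 wks. They received KRG in PBS, 2 g/kg/day PO. Tail-vein blood was drawn 0–96 h after the last dose and spun 13,700 x g for 15 min; plasma was stored at −80 °C. Rb1, Rd and compound K were measured by LC-MS/MS with berberine as internal standard. Non-compartmental analysis was used; Tmax is reported as median (range).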

A short description of series [4]: Pharmacokinetic study 2: oral compound K, single or 4 wks, in rats. Conditions: AUC 4 wks / AUC single. The format is in vivo, Sprague Dawley rats. Summed up: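 Male SD rats (n = 5/group; 7 wk old for single dosing, 4 wk for 4 wks) got test compound in PBS by oral gavage at 5 or 10 mg/kg/day, single dose or 4 wks. Tail-vein plasma was sampled 0–24 h and assayed by LC-MS/MS. One-compartment model; AUC by trapezoids; Tmax as median (range). Accumulation factor = AUC(0−t) repeated / AUC(0−t) single at the same dose.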

Series [5] has as its system PC-9 cells. The settings on record: PC-9 lung cancer cell line; cited from earlier work.
Series [6] concerns prostaglandin E2 (PGE2). Conditions: read-out: IC50 for PGE2; in vitro; ref Park et al.[47]; cited from earlier work.
For series [7] the following is noted: humans; cited from earlier work.
The conditions of series [8]: 80% T>IC50, 5 mg/kg, single oral, rats.
Series [9] concerns nitric oxide (NO). The settings on record: read-out: IC50 for NO; in vitro; ref Park et al.[47]; cited from earlier work.
The mark [10] stands for this setting: male, Sprague-Dawley, rat, plasma, po, 2 g/kg.
The mark [11] stands for this setting: KRG 2 g/kg oral, 2 wks vs single (AUC ratio).

Read-outs that look alike come from different tables or passages of the source. A value given as a limit tells only on which side of the number the result lay.

In general, Cmax refers to the peak of the concentration-time curve. Broadly, the IC50 is the concentration needed to halve the response being measured.

For `CC(C)=CCC[C@](C)(O[C@@H]1O[C@H](CO)[C@@H](O)[C@H](O)[C@H]1O)[C@H]1CC[C@]2(C)[C@@H]1[C@H](O)C[C@@H]1[C@@]3(C)CC[C@H](O)C(C)(C)[C@@H]3CC[C@]12C` [Compound K, compound K], the oral bioavailability in [1] is listed as 4%. Moreover, the “in vitro IC50, antitumor activity” value in series [2] is recorded as 16.11 µg/mL; in series [5], 14.46 µg/mL. Also, the Cmax in [3] (rat plasma, KRG 2 g/kg oral, 4 wks) is 2.9 ng/mL; in series [3] (rat plasma, KRG 2 g/kg oral, 8 wks) it was 2.3 ng/mL. For the same molecule, the results for the accumulation factor in [4] (compound K oral 5 mg/kg) and in series [4] (compound K oral 10 mg/kg) were 4 and 7, respectively. Moreover, the IC50 in [6] was 4 µM; in series [9], 12 µM. Moreover, the “time of appearance in plasma after consuming ginseng lacking compound K” value in series [7] is 8 h. The Calculated dosing interval was around 7 h in [8] (NO (IC50 12 µM)) and around 18 h in series [8] (PGE2 (IC50 4 µM)).

In [3] (setting [10]), `CC(C)=CCC[C@](C)(O[C@@H]1O[C@H](CO[C@@H]2O[C@H](CO)[C@@H](O)[C@H](O)[C@H]2O)[C@@H](O)[C@H](O)[C@H]1O)[C@H]1CC[C@]2(C)[C@@H]1[C@H](O)C[C@@H]1[C@@]3(C)CC[C@H](O[C@@H]4O[C@H](CO)[C@@H](O)[C@H](O)[C@H]4O[C@@H]4O[C@H](CO)[C@@H](O)[C@H](O)[C@H]4O)C(C)(C)[C@@H]3CC[C@]12C` [Rb1, ginsenoside Rb1] returned a Cmax of 23.9 ng/mL and a Cmax at 8 wks of 68.3 ng/mL. The accumulation factor result in series [3] (setting [11]) is reported as “approximately 3”. Also, the “time within which excreted in the urine” value in [7] was at most 3 h.

For the molecule `CC(C)=CCC[C@](C)(O[C@@H]1O[C@H](CO[C@@H]2O[C@@H](CO)[C@H](O)[C@H]2O)[C@@H](O)[C@H](O)[C@H]1O)[C@H]1CC[C@]2(C)[C@@H]1[C@H](O)C[C@@H]1[C@@]3(C)CC[C@H](O[C@@H]4O[C@H](CO)[C@@H](O)[C@H](O)[C@H]4O[C@@H]4O[C@H](CO)[C@@H](O)[C@H](O)[C@H]4O)C(C)(C)[C@@H]3CC[C@]12C` [Rc, ginsenoside Rc], in series [7], the “time within which excreted in the urine” value is at most 3 h.

Molecule `CC(C)=CCC[C@](C)(O[C@@H]1O[C@H](CO)[C@@H](O)[C@H](O)[C@H]1O)[C@H]1CC[C@]2(C)[C@@H]1[C@H](O)C[C@@H]1[C@@]3(C)CC[C@H](O[C@@H]4O[C@H](CO)[C@@H](O)[C@H](O)[C@H]4O[C@@H]4O[C@H](CO)[C@@H](O)[C@H](O)[C@H]4O)C(C)(C)[C@@H]3CC[C@]12C` [Rd, ginsenoside Rd] came in with a Cmax in series [3] (setting [10]) of 8.5 ng/mL. Further, the accumulation factor in series [3] (setting [11]) came out at 2.2; in series [3] (KRG 2 g/kg oral, 8 wks vs single (AUC ratio)), 5. For the same molecule, the “time within which excreted in the urine” value in [7] is on record as at most 3 h.

As for `CC(C)=CCC[C@](C)(O[C@@H]1O[C@H](CO)[C@@H](O)[C@H](O)[C@H]1O)[C@H]1CC[C@]2(C)[C@@H]1[C@H](O)C[C@@H]1[C@@]3(C)CC[C@H](O)C(C)(C)[C@@H]3[C@@H](O[C@@H]3O[C@H](CO)[C@@H](O)[C@H](O)[C@H]3O)C[C@]12C` [Rg1, ginsenoside Rg1], the “time within which excreted in the urine” value in series [7] is at most 3 h.

These data come from paper PMC12316956 (Scientific Reports, 2025).
